For assay [1], the system named is L1210. The assay can be described thus: Antitumor activity in the mice with intraperitoneal implanted L1210 lymphoid leukemia at the dose of 34.8 and 56.1 mg/kg/day x 5 was determined as mean survival of treated group compared to untreated; 9.5/9. The format is functional, Mus musculus. The method, boiled down:
(§1)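 C3D2F1/J female mice (C3H/HeJ female × DBA/2J male), groups of six to eight, average weight 25 g. Inoculated ip with 1 × 10^6 L1210 ascites cells taken from DBA/2Ha donor mice bearing 3-5 day old tumors. Compounds were dissolved in 0.154 N NaOH, neutralized with 0.154 N HCl (final 0.9% NaCl), and given ip daily for 5 days from 24 h post-implant. Median survival T/C; ILS = (T/C − 1) × 100; 30-day survivors counted.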

For assay [2], the system named is L1210. The assay can be described thus: Antitumor activity in mice with intraperitoneal implanted L1210 lymphoid leukemia at the dose 9.2 and 14.9 mg/kg/day x 5 was determined as weight change (g/mouse) on 8th day. The format is functional. In short, it runs like this: (§2)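 C3D2F1/J female mice (C3H/HeJ × DBA/2J), groups of six to eight, average 25 g, inoculated ip with 1 × 10^6 L1210 ascites cells taken from DBA/2Ha donor mice carrying 3-5 day tumors. Compound dissolved in 0.154 N NaOH, then neutralized with 0.154 N HCl to give 0.9% NaCl. Given ip daily for 5 consecutive days starting 24 h after implantation. Body weight change per mouse recorded on day 8.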

For assay [3], the system named is L1210. The assay can be described thus: Antitumor activity in the mice with intraperitoneal implanted L1210 lymphoid leukemia at the dose of 9.2 and 14.9 mg/kg/day x 5 was determined as mean survival of treated group compared to untreated; 9.5/9. The format is functional, Mus musculus.
The test system of assay [4] is L1210. The assay can be described thus: Antitumor activity in mice with intraperitoneal implanted L1210 lymphoid leukemia at the dose 34.8 and 56.1 mg/kg/day x 5 was determined as weight change (g/mouse) on 8th day. The format is functional. The method, boiled down: as §2
The subject of assay [5] is L1210. The assay can be described thus: Antitumor activity in the mice with intraperitoneal implanted L1210 lymphoid leukemia at the dose 34.8 and 56.1 mg/kg/day x 5 was determined and number of animals survived on 30 th day were reported; 0/8. The format is functional, Mus musculus. The method, boiled down: (§3)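 Female C3D2F1/J mice (C3H/HeJ × DBA/2J), groups of six to eight, average weight 25 g. Each mouse got 1 × 10^6 L1210 ascites cells ip, taken from DBA/2Ha donor mice bearing 3-5 day tumors. Compound was dissolved in 0.154 N NaOH and neutralized with 0.154 N HCl (final 0.9% NaCl). Dosed ip daily ×5, starting 24 h after implant. Recorded body weight change on day 8, survival range, median survival and 30-day survivors. ILS = (T/C − 1) × 100.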

The subject of assay [6] is L1210. The assay can be described thus: Antitumor activity in the mice with intraperitoneal implanted L1210 lymphoid leukemia at the dose 34.8 and 56.1 mg/kg/day x 5 was determined as Survival time in days; Range is 8-9 days. It is filed as functional, Mus musculus. In short, it runs like this:
as §3

In assay [7] the test system is L1210. The assay can be described thus: Antitumor activity in the mice with intraperitoneal implanted L1210 lymphoid leukemia at the dose 9.2 and 14.9 mg/kg/day x 5 was determined as percentage increase in the life span as compared with control tumor bearers. The format is functional, Mus musculus. The method, boiled down:
as §1

For assay [8], the system named is L1210. The assay can be described thus: Antitumor activity in the mice with intraperitoneal implanted L1210 lymphoid leukemia at the dose 9.2 and 14.9 mg/kg/day x 5 was determined as Survival time in days; Range is 8-10 days. It is filed as functional, Mus musculus. In short, it runs like this: as §1
Assay [9] deals with L1210. The assay can be described thus: Antitumor activity in the mice with intraperitoneal implanted L1210 lymphoid leukemia at the dose 34.8 and 56.1 mg/kg/day x 5 was determined as percentage increase in the life span as compared with control tumor bearers. The format is functional, Mus musculus. The method, boiled down:
as §3

In assay [10] the test system is L1210. The assay can be described thus: Antitumor activity in the mice with intraperitoneal implanted L1210 lymphoid leukemia at the dose 9.2 and 14.9 mg/kg/day x 5 was determined and number of animals survived on 30 th day were reported; 0/6. It is filed as functional, Mus musculus. In short, it runs like this:
as §1

As to `C[C@@H]1C[C@H]2[C@@H]3CCC4=CC(=O)C=C[C@]4(C)[C@@]3(F)[C@@H](O)C[C@]2(C)[C@@]1(O)C(=O)CO.Nc1ccn([C@@H]2O[C@H](CO)[C@@H](O)[C@@H]2O)c(=O)n1`, the T/C in the assay with L1210 [1] came to 8.5; with L1210 [3], 9.5. The Weight change in the assay on L1210 [2] is on record as -4.23 g mouse-1; in the assay on L1210 [4], -2.72 g mouse-1. For the same molecule, the Survivors in the assay on L1210 [5] and with L1210 [10] was 0 throughout. The Survival time in the assay on L1210 [6] and with L1210 [8] was 8 days in each case. Besides, the ILS in the assay on L1210 [7] is listed as -14%; in the assay with L1210 [9] it was -6%.

(Values after ChEMBL document CHEMBL1121364, “Nucleoside conjugates as potential antitumor agents. 3. Synthesis and antitumor activity of 1-(beta-D-arabinofuranosyl)cytosine conjugates of corticosteroids” (1980).)
